Active and inactive are the calls of the source. The rule behind the calls is not given here.
What was measured:
Transcription factor p65 = Transcription factor p65 (Homo sapiens, UniProt Q04206); assay: Inhibition of NFkappa p65 in nuclear extract of human HeLa cells assessed as blockade of NFkappa p65 binding to biotinylated-consesus sequence by ELISA; format: cell-free
HT-29 [1] = assay: Effect on mitochondrial membrane potential in human HT-29 cells after 2 hrs using JC-1 staining by fluorescence assay; format: functional, cell-based; details: HT-29, 2 h
HT-29 [2] = assay: Cytotoxicity against human HT-29 cells after 3 days by sulforhodamine B assay; format: functional; details: HT-29, 72 h, read-out: ED50 (the source's name)
Method in brief: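 Trypsinized HT-29 cells seeded in 96-well plates and exposed to serial DMSO dilutions, with a DMSO negative control and a paclitaxel positive control. Incubated 3 days at 37 °C, 5% CO2, then fixed, stained with sulforhodamine B, lysed in tris base and read at 515 nm. ED50 from nonlinear regression. Run in triplicate, two independent experiments.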

MDA-MB-435 = assay: Antitumor activity against human MDA-MB-435 cells at 20 mg/kg, ip by in-vivo hallow fiber model; format: functional, organism-based; set-up: dose 20 mg/kg
MCF7 = assay: Antitumor activity against human MCF7 cells at 20 mg/kg, ip by in-vivo hallow fiber model; format: functional, organism-based; set-up: dose 20 mg/kg
HT-29 [3] = assay: Antitumor activity against human HT-29 cells at 20 mg/kg, ip by in-vivo hallow fiber model; format: functional, organism-based; set-up: dose 20 mg/kg

Chain of Transcription factor p65 (Q04206 whole entry): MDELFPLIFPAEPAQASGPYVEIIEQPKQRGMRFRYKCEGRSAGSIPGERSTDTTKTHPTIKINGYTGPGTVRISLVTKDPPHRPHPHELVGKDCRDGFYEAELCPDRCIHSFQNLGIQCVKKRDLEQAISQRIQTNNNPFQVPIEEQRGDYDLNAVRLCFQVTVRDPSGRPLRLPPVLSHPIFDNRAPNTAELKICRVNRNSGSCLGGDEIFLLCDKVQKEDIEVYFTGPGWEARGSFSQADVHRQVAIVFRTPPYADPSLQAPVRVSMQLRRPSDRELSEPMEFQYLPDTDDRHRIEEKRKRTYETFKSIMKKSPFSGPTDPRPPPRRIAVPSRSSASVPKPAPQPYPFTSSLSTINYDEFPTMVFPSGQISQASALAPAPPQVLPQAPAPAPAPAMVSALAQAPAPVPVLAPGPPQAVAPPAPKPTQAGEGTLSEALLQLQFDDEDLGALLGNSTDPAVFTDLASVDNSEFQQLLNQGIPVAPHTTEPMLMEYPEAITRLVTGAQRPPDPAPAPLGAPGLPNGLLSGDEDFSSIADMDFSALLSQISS

In the case of CC(C)=CCC/C(C)=C/Cc1c(O)c(CC=C(C)C)c(O)c2c(=O)c3cc(OC(=O)c4ccccc4)ccc3oc12, the IC50 (Transcription factor p65) is reported as > 10 µM and the IC50 (HT-29 [1]) is reported as > 10 µM.

CC(=O)O[C@H]1C(=O)[C@@]2(C)[C@H]([C@H](OC(=O)c3ccccc3)[C@]3(O)C[C@H](OC(=O)[C@H](O)[C@@H](NC(=O)c4ccccc4)c4ccccc4)C(C)=C1C3(C)C)[C@]1(OC(C)=O)CO[C@@H]1C[C@@H]2O [PACLITAXEL] gave an EC50 (HT-29 [2]) of 0.0001 µM.

For COc1c(OC(C)=O)cc2oc3cc(OC(C)=O)c(CC=C(C)C)c(OC(C)=O)c3c(=O)c2c1CC=C(C)C, the EC50 (HT-29 [2]) was 6 µM and the IC50 (Transcription factor p65) was > 10 µM.

With COc1c(O)cc2oc3cc4c(c(O)c3c(=O)c2c1CCC(C)(C)OC=O)CCC(C)(C)O4 the EC50 (HT-29 [2]) was 4.4 µM and the IC50 (HT-29 [1]) was > 10 µM.

COc1ccc2oc3c(C/C=C(\C)CCC=C(C)C)c(OC)c(CC=C(C)C)c(O)c3c(=O)c2c1 was tested, and the EC50 (HT-29 [2]) was > 10 µM and the IC50 (Transcription factor p65) was > 10 µM.

For CC(C)=CCC/C(C)=C/Cc1c(O)c2c(c3c(=O)c4cc(O)ccc4oc13)OC(C)(C)[C@@H](O)C2 [COCHINENSOXANTHONE], the EC50 (HT-29 [2]) was > 10 µM.

CC(C)=CCC/C(C)=C/Cc1c(O)c(CC=C(C)C)c(O)c2c(=O)c3cc(O)ccc3oc12 [COCHINCHINONE A] was tested, and the EC50 (HT-29 [2]) was > 10 µM, the IC50 (Transcription factor p65) was > 10 µM and the IC50 (HT-29 [1]) was > 10 µM.

In the case of CC(=O)Oc1ccc2oc3c(C/C=C(\C)CCC=C(C)C)c(OC(C)=O)c(CC=C(C)C)c(O)c3c(=O)c2c1, the EC50 (HT-29 [2]) is reported as > 10 µM and the IC50 (Transcription factor p65) is reported as > 10 µM.

In the case of COc1cc2oc3c(C)c(OC)c(CC=C(C)C)c(O)c3c(=O)c2c(CC=C(C)C)c1OC, the EC50 (HT-29 [2]) is reported as > 10 µM, the IC50 (Transcription factor p65) is reported as > 10 µM and the IC50 (HT-29 [1]) is reported as 1.4 µM.

For CC(C)=CCc1c(O)cc2oc3cc(O)c(O)c(CC=C(C)C)c3c(=O)c2c1O, the EC50 (HT-29 [2]) was 4 µM and the IC50 (HT-29 [1]) was > 10 µM.

In the case of CC(C)=CC[C@]12OC(C)(C)[C@H]3C[C@H](C=C4C(=O)c5c(O)cc(O)cc5O[C@@]431)C2=O [COCHINCHINOXANTHONE], the EC50 (HT-29 [2]) is reported as 5.8 µM, the IC50 (Transcription factor p65) is reported as > 10 µM and the IC50 (HT-29 [1]) is reported as 3.3 µM.

For COc1c(O)cc2oc3cc(O)c4c(c3c(=O)c2c1CCC(C)(C)O)OC(C)(C)CC4, the EC50 (HT-29 [2]) was > 10 µM and the IC50 (HT-29 [1]) was > 10 µM.

COc1c(O)cc2oc3cc(O)c(CC=C(C)C)c(O)c3c(=O)c2c1CC=C(C)C [MANGOSTIN] was tested, and the EC50 (HT-29 [2]) was 4.1 µM, the IC50 (Transcription factor p65) was > 10 µM and the IC50 (HT-29 [1]) was 0.2 µM.

COc1c(OC(=O)c2ccccc2)cc2oc3cc(O)c(CC=C(C)C)c(O)c3c(=O)c2c1CC=C(C)C was tested, and the EC50 (HT-29 [2]) was 1.9 µM, the IC50 (Transcription factor p65) was > 10 µM and the IC50 (HT-29 [1]) was > 10 µM.

For COc1c(OC(C)=O)cc2oc3cc(OC(C)=O)c(CC=C(C)C)c(O)c3c(=O)c2c1CC=C(C)C, the inhibition (MDA-MB-435) was “inactive”, the inhibition (MCF7) was “inactive” and the EC50 (HT-29 [2]) was 1 µM. The IC50 (Transcription factor p65) was > 10 µM, the inhibition (HT-29 [3]) was “inactive” and the IC50 (HT-29 [1]) was 1.8 µM.

For COc1c(O)cc2oc3cc(OC(C)=O)c(CC=C(C)C)c(O)c3c(=O)c2c1CC=C(C)C, the EC50 (HT-29 [2]) was 8.8 µM and the IC50 (Transcription factor p65) was > 10 µM.

In the case of COc1cc2oc3cc(OC)c(OC)c(CC=C(C)C)c3c(=O)c2c(O)c1CC=C(C)C, the EC50 (HT-29 [2]) is reported as > 10 µM, the IC50 (Transcription factor p65) is reported as > 10 µM and the IC50 (HT-29 [1]) is reported as 0.9 µM.

For COc1ccc2oc3c(C/C=C(\C)CCC=C(C)C)c(O)c(CC=C(C)C)c(O)c3c(=O)c2c1, the IC50 (Transcription factor p65) was > 10 µM and the IC50 (HT-29 [1]) was > 10 µM.

For CC(C)=CCc1c(O)c(CC=C(C)C)c2oc3ccc(O)cc3c(=O)c2c1O, the EC50 (HT-29 [2]) was > 10 µM and the IC50 (Transcription factor p65) was 2.9 µM.

With COc1c(O)cc2oc3cc4c(c(O)c3c(=O)c2c1CCC(C)(C)O)CCC(C)(C)O4 the EC50 (HT-29 [2]) was 4.4 µM and the IC50 (HT-29 [1]) was > 10 µM.
